NR2E3 ag-1 = NR2E3 agonists in two-hybrid cells, primary screen, cell-based, luminescence, CHO-S, Gal4-NCOR/VP16-NR2E3; inhibition of corepressor binding, % at 3.98 µM; 360,000 tested, 0.35% active; Photoreceptor-specific nuclear receptor (Homo sapiens), Q9Y5X4; luciferase;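 active = inhibition above the mean of all tested compounds plus 3 SD, cut at about 70% in these data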;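 also: 0% = DMSO with NR2E3 transfected cells and 100% = cells lacking NR2E3 construct; higher means lower luciferase signal from less NR2E3 corepressor binding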
Target sequence (Q9Y5X4 whole entry, looked up, the tested form may be a part): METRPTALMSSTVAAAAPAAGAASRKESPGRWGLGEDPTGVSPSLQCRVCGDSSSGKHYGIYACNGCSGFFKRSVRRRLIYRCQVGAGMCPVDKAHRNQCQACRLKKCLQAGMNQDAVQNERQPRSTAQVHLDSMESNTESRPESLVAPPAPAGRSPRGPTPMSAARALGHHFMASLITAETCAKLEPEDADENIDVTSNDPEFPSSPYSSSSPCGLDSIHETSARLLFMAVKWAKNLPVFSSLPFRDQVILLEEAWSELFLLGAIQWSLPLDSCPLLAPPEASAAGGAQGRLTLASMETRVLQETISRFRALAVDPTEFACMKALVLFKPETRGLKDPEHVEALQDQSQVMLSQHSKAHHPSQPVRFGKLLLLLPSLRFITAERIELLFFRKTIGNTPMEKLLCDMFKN
NR2E3 ag-2 = inhibitors of NR2E3-RetCOR corepressor binding, primary screen, NR2E3 agonist project, biochemical, TR-FRET, GST-NR2E3, biotin-RetCOR | Photoreceptor-specific nuclear receptor (Homo sapiens), Q9Y5X4 | 1536-well | inhibition of corepressor binding, % at 4.78 µM | 320,000 tested, 0.12% active;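 active = percent inhibition above the cutoff of mean plus 3 SD of all tested compounds, set per screening campaign, cut at about 20% in these data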;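 also: 0% = DMSO wells and 100% = biotin wells as full block of FRET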
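Material: NR2E3–RetCOR corepressor complex / Amount: 1.35 nM GST-NR2E3 / Medium: Tris pH 7.5 / Compound: single nominal compound dose of 4.8 µM / Incubation: 5 h at 4 °C / Technique: TR-FRET, Eu(K)-anti-GST donor, streptavidin-D2 acceptor, ex 340, em 617/671 nm / Read-out basis: percent loss of FRET ratio relative to control wells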
MC4R ag barr = MC4R agonists recruiting beta-arrestin, primary screen, cell-based, luminescence, agonist arm of biased-ligand search; Melanocortin receptor 4 (Homo sapiens), P32245; U2OS MC4R beta-arrestin complementation; percent of melanotan II response, DMSO zero; activation, % at 8.9 µM; 360,000 tested, 0.98% active; AID 540308, 2011;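 active = activation above a per-plate cutoff, the mean activation of sample wells on that plate plus 3 SD, cut at about 8% in these data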
Target sequence (P32245 whole entry, looked up): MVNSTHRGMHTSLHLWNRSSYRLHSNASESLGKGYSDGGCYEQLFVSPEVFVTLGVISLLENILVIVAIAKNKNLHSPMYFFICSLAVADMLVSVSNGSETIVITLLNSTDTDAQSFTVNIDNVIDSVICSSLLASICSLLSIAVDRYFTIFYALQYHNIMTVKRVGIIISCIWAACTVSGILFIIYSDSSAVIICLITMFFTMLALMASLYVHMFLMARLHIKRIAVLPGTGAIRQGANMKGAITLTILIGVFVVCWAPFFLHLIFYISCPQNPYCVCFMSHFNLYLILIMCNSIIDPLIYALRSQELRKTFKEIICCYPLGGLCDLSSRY
MC4R antag cAMP = MC4R antagonists of cAMP signaling, primary screen, cell-based, TR-FRET, antagonist arm of biased-ligand search; inhibition, % at 6.5 µM; 360,000 tested, 0.48% active; Melanocortin receptor 4 (Homo sapiens), P32245; MC4R-expressing cells, MTII-stimulated cAMP, LANCE TR-FRET;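 active = inhibition above its plate's cutoff, the mean of tested wells on that plate plus 3 SD, cut at about 29% in these data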;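 also: 0% = Melanotan II alone and 100% = Melanotan II plus saturating MCL0020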
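Material – human MC4R-expressing U2OS cells · Repeats – no replicates · Detection – TR-FRET with Eu-cAMP and labeled anti-cAMP, 671 nm · Times – compound 30 min, challenge 1 h, detection 1 h · Compound – single nominal compound dose of 6.5 µM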
Rev-erbA mod = modulators of Rev-erb alpha DNA binding, primary screen, biochemical, FITC-DNA, fluorescence polarization, uHTS | Nuclear receptor subfamily 1 group D member 1 (Homo sapiens), P20393 | Rev-erbα–FITC-DNA binding, 90 min | activity, % at 10 µM | 370,000 tested, 0.79% active;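 active = activity above about 14%, limit read from the data; passing the limit was not always enough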;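 also: 0% = DMSO wells with 35 nM protein and 100% = DMSO wells with 750 nM protein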
PG9 binder = binders of HIV-1 gp120 antibody PG9, primary screen, biochemical, TR-FRET; HIV-1 gp120 / PG9 antibody interaction; TR-FRET gp120-PG9 antibody binding; inhibition, % at 6.7 µM; 360,000 tested, 0.43% active; in the data active = inhibition above about 8.5%
MC4R barr conf = MC4R beta-arrestin agonists, retest, confirmation, cell-based, luminescence, U2OS; 2,400 tested, 31% active; U2OS MC4R beta-arrestin recruitment; scaled DMSO 0%, Melanotan II 100%; shares compounds with MC4R ag barr; activation, % at 8.9 µM;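 active = mean activation across replicates above the hit cutoff set in the earlier primary screen, cut at about 8% in these data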
MOR-DOR barr ag = agonists of MOR-DOR heterodimerization, counter-screen for MC4R biased agonist project, cell-based, luminescence; shares compounds with MC4R ag barr; U2OS PathHunter beta-arrestin, beta-gal luminescence; percent of deltorphin B response, DMSO zero; activation, % at 9.2 µM; 2,400 tested, 5.8% active; AID 602194, 2012;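 active = mean activation across replicates exceeds the hit threshold derived in the earlier primary screen, cut at about 18% in these data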;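 also: 100% = deltorphin B at 0.9 µM final and 0% = DMSO alone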
Active calls of the source: *; nt = no result given. Compounds with a hit are over-represented: about 2.7% of the library has one in this group of screens.

SMILES	NR2E3 ag-1	NR2E3 ag-2	MC4R ag barr	MC4R antag cAMP	Rev-erbA mod	PG9 binder	MC4R barr conf	MOR-DOR barr ag
O=C(COc1cccc2ccccc12)N/N=C/C=C/c1ccccc1	-14.5	0.2	9.7*	2.7	-1.1	0.5	3.9	5.7
CCCCCNC(=O)C(c1cc2ccccc2o1)n1c(=O)c(-c2ccco2)nc2ccccc21 (centres undefined)	nt	nt	nt	nt	-1.0	-0.6	nt	nt
CCOC(=O)c1sc(N(Cc2ccccc2)C(=O)CCl)nc1C	-31.1	-0.3	15.7*	25.3	-3.9	-0.8	3.8	38.2*
Cc1cc(N2CCCC2=O)ccc1S(=O)(=O)N1CCOCC1	-8.9	-1.7	-1.5	7.4	-2.9	-1.9	nt	nt
O=C(Cc1csc(-c2ccccc2)n1)Nc1ccc(C(F)(F)F)cc1	14.2	0.1	13.8*	3.7	5.9	0.4	3.7	11.0
CCn1c(SCC(=O)Nc2ccc(NC(=O)c3ccco3)c(OC)c2)nc2ccccc2c1=O	-4.5	4.0	17.8*	15.4	3.7	0.3	4.6	2.2
Cc1nn(-c2ccccc2)c(N2CCCC2)c1/C=N/NC(=S)Nc1ccccc1F	-74.2	-0.7	14.5*	1.1	-1.8	0.2	2.7	1.8
COc1cccc(-c2cnc3c(NC=O)cc(-c4ccc(N(C)C)cc4)cn23)c1	-60.4	nt	14.6*	-5.1	-1.1	1.2	7.8	2.5
C/C(=N\NC(=O)c1cccc([N+](=O)[O-])c1)c1cccs1	-10.8	0.5	-0.3	1.2	6.2	-2.6	nt	nt
CC(CNC(=O)CN1C(=O)c2cccnc2Oc2ccc(Cl)cc21)c1ccccc1 (centres undefined)	1.0	-1.7	-3.1	6.4	0.3	-1.7	nt	nt
CCOc1ccc(C(=O)OCC(=O)Nc2ccc(SC(F)F)cc2)cc1OCC	30.4	-2.0	19.0*	2.0	-9.2	-0.2	2.7	4.7
Cc1ccc(C(=O)CC(C(=O)O)n2cnc([N+](=O)[O-])n2)cc1 (centres undefined)	-17.4	3.3	-3.6	0.4	0.8	-1.2	nt	nt
O=C(CCN1CCc2ccccc2C(c2ccccc2)C1)c1ccc2c(c1)OCCO2 (centres undefined)	-10.6	1.6	-3.9	24.1	3.6	-1.2	nt	nt
CSc1nc2nc3c(cc2c(=O)n1-c1ccccc1C)CCCC3	-7.0	-0.6	2.0	5.0	2.9	-1.1	nt	nt
CC(C)NC(=O)c1cccc(Br)c1	6.4	-1.3	0.8	3.4	-2.2	-0.4	nt	nt
COCCCN1CCN(C2Cc3ccccc3Sc3ccc(Cl)cc32)CC1 (centres undefined)	15.6	-1.5	12.8*	2.9	2.9	-0.8	1.3	11.4
Cc1ccc(N(CC(=O)NC2CCCC2)C(=O)CCC(=O)Nc2ccccn2)cc1C	-18.4	-1.1	-0.1	21.8	1.6	1.9	nt	nt
Cc1ccc(C)c(Oc2ncnc(N)c2[N+](=O)[O-])c1	-5.5	3.0	-1.4	-0.1	-5.4	0.3	nt	nt
C=CCSc1nc2sc(-c3ccccc3)cc2c(=O)n1N	-21.2	-0.9	18.5*	2.9	-2.0	0.0	21.1*	20.8*
O=C1N/C(=N\N=C\c2cccs2)SC1Cc1cccc(Cl)c1 (centres undefined)	8.6	-0.7	12.3*	-2.3	2.8	-0.6	1.3	9.1
CC(=O)c1ccc(OCc2cc(C(=O)NCCc3ccc(Cl)cc3)no2)cc1	-52.9	-0.4	14.5*	19.9	0.5	0.3	-1.5	5.2
N#Cc1c(-c2ccccc2)nc(SCC(=O)Nc2ccccc2)[nH]c1=O	-12.2	11.3	-1.9	9.8	-1.7	4.2	nt	nt
CC(C)(C)NC(=O)C[C@H]1C[C@H](C(=O)N2CCCCC2)[C@@]2(C)c3[nH]c4cc(-c5ccco5)ccc4c3CCN2C1=O	-8.7	nt	-1.1	7.5	-3.9	-0.2	nt	nt
CCc1ccc2c(c1)cc(CN(C(=S)Nc1ccccc1C)C1CC1)c1nnnn12	18.0	-2.0	12.5*	7.5	4.6	5.5	3.9	1.5
C[C@@H]1CCN(C2CC2)S(=O)(=O)c2c(cccc2N2CC[C@@H](N(C)C)C2)O1	nt	nt	nt	nt	2.9	nt	nt	nt
SMILES	NR2E3 ag-1	NR2E3 ag-2	MC4R ag barr	MC4R antag cAMP	Rev-erbA mod	PG9 binder	MC4R barr conf	MOR-DOR barr ag
Cc1cc(C)n(C(N)=NC(=O)c2ccc([N+](=O)[O-])cc2)n1	-66.0	1.1	-0.2	10.8	0.4	-2.0	nt	nt
Cc1ccc(C(=O)NCC(=O)Nc2cccc(C(F)(F)F)c2)cc1	-2.3	-2.0	15.4*	9.6	-2.2	0.4	-1.0	2.7
c1coc(-c2nnc3n2N=C(c2ccc4ccccc4c2)CS3)c1	nt	nt	nt	nt	-20.2	nt	nt	nt
CN(C(=O)CN1C(=O)NC2(CCCc3ccccc32)C1=O)C1CCCCC1 (centres undefined)	2.4	nt	-1.3	8.6	-0.2	-1.2	nt	nt
O=C1OC(c2ccccc2)(c2cc(Br)ccc2O)c2ccccc21 (centres undefined)	30.2	nt	21.2*	6.9	5.8	-0.8	19.7*	8.9
CC(C)CN(CC(C)C)CC(O)COc1ccc([N+](=O)[O-])cc1 (centres undefined)	22.5	0.7	10.4*	9.6	-1.2	-3.1	-0.7	7.2
COc1ccc(-c2cc(NC=O)c3ncc(-c4cnn(C)c4)n3c2)cc1	8.8	nt	14.5*	-1.8	6.7	-0.2	9.6*	1.2
CCCCCc1nnc(NC(=O)c2ccc(N3CCCC3=O)cc2)s1	-7.8	2.5	-2.1	-5.2	19.3	-0.5	nt	nt
Cc1cccc(-c2csc(N)c2C(=O)OC(C)C)c1	-22.4	0.4	1.1	-0.1	5.7	-0.2	nt	nt
CCOc1ccc(CNC(=O)CCCc2cn(C)c3ccccc23)cc1	-17.2	nt	1.8	9.1	2.4	-0.6	nt	nt
COc1ccc(NC(=O)C2CCCN2C(=O)NC2CCCCC2)cc1 (centres undefined)	-6.9	2.3	-0.2	6.0	-2.6	-2.2	nt	nt
CCCN1C(=O)/C(=C\C=C2/Sc3ccccc3N2CCO)SC1=S	-17.9	2.6	-2.8	2.9	8.9	-0.1	nt	nt
N#Cc1nc(-c2ccc(OCc3ccc(Cl)cc3)cc2)oc1N1CCC(C(N)=O)CC1	-9.4	4.5	0.0	4.7	-8.0	-0.3	nt	nt
O=C(c1cccc(F)c1)n1ccc2ccc(-c3ccc4ccn(Cc5ccccc5)c4c3)cc21	nt	nt	nt	nt	8.1	nt	nt	nt

Screening results as filed in PubChem BioAssay.
